# pIC50: −log10 of the molar value. Activity calls are given as the source filed them. The rule behind the calls is not given here. Positions of bridges follow the written chain, without caps; N, C: chain ends. Residues, ends and D or L forms follow the SMILES beside them.
# Key:
# [1] = biological target: T1, C-X-C chemokine receptor type 4 (Homo sapiens, UniProt P61073); test: Inhibition of PE-conjugated-12G5 anti-CXCR4 antibody binding to CXCR4 in human CEM-CCRF cells preincubated for 30 mins followed by antibody addition by FACS Canto II cytofluorometric analysis; assay type: cell-based
# T1 sequence (P61073 whole entry): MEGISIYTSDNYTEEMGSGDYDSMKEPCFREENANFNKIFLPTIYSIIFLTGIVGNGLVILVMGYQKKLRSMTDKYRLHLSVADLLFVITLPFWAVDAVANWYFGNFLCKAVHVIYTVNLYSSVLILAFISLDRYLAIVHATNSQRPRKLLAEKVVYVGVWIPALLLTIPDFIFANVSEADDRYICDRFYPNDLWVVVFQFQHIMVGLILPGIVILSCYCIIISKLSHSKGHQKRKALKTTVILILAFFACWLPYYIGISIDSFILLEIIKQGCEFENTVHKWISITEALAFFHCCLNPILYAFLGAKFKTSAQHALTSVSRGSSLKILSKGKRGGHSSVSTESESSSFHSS
# [2] = Drug level in human plasma treated with (4R,7S,10S,13S,16R)-16-amino-7,10-dibenzyl-13-(3-guanidinopropyl)-6,9,12,15-tetraoxo-1,2-dithia-5,8,11,14-tetraazacycloheptadecane-4-carboxylic acid after 2 hrs by ESI-RP-HPLC analysis; assay type: ADME
# Procedure, shortened: (§1)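 Peptide (1 mg/mL in water) was mixed 1:1 with prewarmed (37 °C) human plasma diluted to 50% in water. Aliquots were taken at 0, 30, 60, 120 and 180 min and quenched with 1% TFA in acetonitrile. After centrifugation, supernatants were run on C18 HPLC-ESI-MS with a 10–90% ACN gradient (0.1% TFA) over 20 min. Relative levels came from A230 peak integration.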
# [3] = biological target: T1, C-X-C chemokine receptor type 4; test: Inhibition of GFP-tagged CXCR4 (unknown origin) internalization expressed in human HCT116 cells assessed as reduction in vesicle size at 0.1 uM pre-incubated for 45 mins followed by CXCL12 addition measured after 45 mins by alpha-tubulin/alexa fluor594/DAPI staining based confocal microscopic analysis; assay type: cell-based; details: HCT-116
# Procedure, shortened: (§2)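 HCT116 cells were stably transfected with GFP-CXCR4, grown 1 day on coverslips in DMEM/10% FBS, then equilibrated in DMEM with 0.5% BSA. Cells got peptide (0.1 μM) for 45 min at 37 °C, then CXCL12 for 45 min at 37 °C. They were fixed in 4% formaldehyde, permeabilized with 0.1% Triton, and stained for α-tubulin (Alexa Fluor 594) and DAPI. Confocal microscopy assessed membrane fluorescence and intracellular vesicles.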
# [4] = biological target: T1, C-X-C chemokine receptor type 4; test: Inhibition of CXCR4 in human serum starved CEM cells assessed as suppression of CXCL12-dependent ERK phosphorylation at 0.001 to 0.1 uM after 2 to 20 mins in presence of CXCL12 by H/E staining based microscopic analysis; assay type: cell-based; details: CCRF-CEM, in the assay text read “immunoblotting” for “H/E staining based microscopic analysis”
# Procedure, shortened: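 Serum-starved CEM cells were stimulated with CXCL12 (100 ng/mL) in the presence of peptide. Lysates were made in Hepes pH 7.5/Triton X-100 buffer with protease and phosphatase inhibitors and immunoblotted for p-ERK and ERK2. Induction is the ratio of p-ERK with CXCL12 to p-ERK under serum-free conditions.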
# [5] = Metabolic stability in human plasma after 180 mins by ESI-RP-HPLC analysis; assay type: ADME, cell-free; details: 3 h; procedure, shortened: as §1
# [6] = biological target: T1, C-X-C chemokine receptor type 4; test: Antagonist activity at CXCR4 in human HT29 cells assessed as suppression of CXCL12 dependent cell migration at 0.0001 to 10 uM in presence of CXCL12 by H/E staining based microscopic analysis; details: HT-29
# Procedure, shortened: (§3)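 Transwell migration assay: inserts with 5 μm pores for CEM cells and 8 μm pores for HT29 cells, membranes precoated with human collagen type I/III and fibronectin (20 μg/mL each). 2 × 10^5 cells went in the upper chamber in medium with 1% BSA plus peptide, and 100 ng/mL CXCL12 in the lower chamber, for 18 h. Migrated cells were H&E-stained and counted in 10 fields. Migration index was taken against BSA-only medium.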
# [7] = biological target: T1, C-X-C chemokine receptor type 4; test: Inhibition of GFP-tagged CXCR4 (unknown origin) internalization expressed in human HCT116 cells at 0.1 uM pre-incubated for 45 mins followed by CXCL12 addition measured after 45 mins by alpha-tubulin/alexa fluor594/DAPI staining based confocal microscopic analysis; assay type: cell-based; details: HCT-116; procedure, shortened: as §2
# [8] = biological target: T1, C-X-C chemokine receptor type 4; test: Inhibition of CXCR4 in human CEM cells assessed as suppression of CXCL12-dependent cell migration after 18 hrs in presence of CXCL12 by H/E staining based microscopic analysis; details: CCRF-CEM; procedure, shortened: as §3
# [9] = biological target: T1, C-X-C chemokine receptor type 4; test: Inhibition of 12G5 anti-CXCR4 antibody binding to CXCR4 in human HT29 cells preincubated for 30 mins followed by antibody addition by FACS Canto II cytofluorometric analysis; assay type: cell-based, HT-29
# [10] = Drug metabolism in human plasma assessed as cyclic pentapeptide cyclo[Cys-Arg-Phe-Phe-Cys] metabolite formation after 120 mins by ESI-RP-HPLC analysis; assay type: ADME, cell-free; details: 2 h; procedure, shortened: as §1
# [11] = Metabolic stability in human plasma assessed as compound degradation after 60 mins by ESI-RP-HPLC analysis; assay type: ADME, cell-free; details: read-out: Drug degradation; procedure, shortened: as §1
# [12] = Drug metabolism in human plasma after 30 mins by ESI-RP-HPLC analysis; assay type: ADME, cell-free; details: read-out: Drug metabolism
structure (smiles),measurement,setting,value
CC(=O)N[C@@H](CCCNC(=N)N)C(=O)N[C@@H](C)C(=O)N[C@H]1CSSC[C@@H](C(N)=O)NC(=O)[C@H](Cc2ccccc2)NC(=O)[C@H](Cc2ccccc2)NC(=O)[C@H](CCCNC(=N)N)NC1=O (Ac-RACRFFC-NH2; disulfide 3-7),pIC50,[1],5.91
CC(=O)N[C@@H](CCCNC(=N)N)C(=O)N[C@@H](C)C(=O)N[C@H]1CSSC[C@@H](C(=O)O)NC(=O)[C@H](Cc2ccccc2)NC(=O)[C@H](Cc2ccccc2)NC(=O)[C@@H](CCCNC(=N)N)NC1=O,pIC50,[1],< 5.00
CC(=O)N[C@@H](CCCNC(=N)N)C(=O)N[C@@H](C)C(=O)N[C@@H]1CSSC[C@@H](C(=O)O)NC(=O)[C@H](C)NC(=O)[C@H](Cc2ccccc2)NC(=O)[C@H](CCCNC(=N)N)NC1=O,pIC50,[1],< 5.00
CC(=O)N[C@H](CCCNC(=N)N)C(=O)N[C@@H](C)C(=O)N[C@H]1CSSC[C@@H](C(=O)O)NC(=O)[C@H](Cc2ccccc2)NC(=O)[C@H](Cc2ccccc2)NC(=O)[C@H](CCCNC(=N)N)NC1=O,pIC50,[1],< 5.00
CC(=O)N[C@@H](CCCNC(=N)N)C(=O)N[C@@H](C)C(=O)N[C@H]1CSSC[C@H](C(=O)O)NC(=O)[C@H](Cc2ccccc2)NC(=O)[C@H](Cc2ccccc2)NC(=O)[C@H](CCCNC(=N)N)NC1=O,pIC50,[1],5.23
C[C@H](NC(=O)[C@@H](N)CCCNC(=N)N)C(=O)N[C@H]1CSSC[C@@H](C(N)=O)NC(=O)[C@H](Cc2ccccc2)NC(=O)[C@H](Cc2ccccc2)NC(=O)[C@H](CCCNC(=N)N)NC1=O (H-RACRFFC-NH2; disulfide 3-7),pIC50,[1],5.23
CC(=O)N[C@@H](CCCNC(=N)N)C(=O)N[C@@H](C)C(=O)N[C@@H]1CSSC[C@@H](C(=O)O)NC(=O)[C@H](Cc2ccccc2)NC(=O)[C@H](C)NC(=O)[C@H](CCCNC(=N)N)NC1=O,pIC50,[1],< 5.00
CC(=O)N[C@@H](CCCNC(=N)N)C(=O)N[C@@H](C)C(=O)N[C@H]1CSSC[C@@H](C(=O)O)NC(=O)[C@@H](Cc2ccccc2)NC(=O)[C@H](Cc2ccccc2)NC(=O)[C@H](CCCNC(=N)N)NC1=O,pIC50,[1],< 5.00
CC(=O)N[C@@H](CCCNC(=N)N)C(=O)N[C@H](C)C(=O)N[C@H]1CSSC[C@@H](C(=O)O)NC(=O)[C@H](Cc2ccccc2)NC(=O)[C@H](Cc2ccccc2)NC(=O)[C@H](CCCNC(=N)N)NC1=O,pIC50,[1],< 5.00
N=C(N)NCCC[C@@H]1NC(=O)[C@@H](N)CSSC[C@@H](C(=O)O)NC(=O)[C@H](Cc2ccccc2)NC(=O)[C@H](Cc2ccccc2)NC1=O (H-CRFFC-OH; disulfide 1-5),Drug uptake,[2],Active
CC(=O)N[C@@H](CCCNC(=N)N)C(=O)N[C@@H](C)C(=O)N[C@@H]1CSSC[C@@H](C(=O)O)NC(=O)[C@H](Cc2ccccc2)NC(=O)[C@H](Cc2ccccc2)NC(=O)[C@H](CCCNC(=N)N)NC1=O,inhibition,[3],Active
same,inhibition,[4],Active
same,Stability,[5],Stable
same,inhibition,[6],Active
same,inhibition,[7],Active
same,pIC50,[1],7.28
same,inhibition,[8],Active
same,pIC50,[9],7.19
CC(=O)N[C@@H](CCCNC(=N)N)C(=O)N[C@@H](C)C(=O)N[C@H]1CSSC[C@@H](C(=O)O)NC(=O)[C@H](Cc2ccccc2)NC(=O)[C@H](Cc2ccccc2)NC(=O)[C@H](CCCNC(=N)N)NC1=O,Stability,[5],Stable
same,pIC50,[1],6.88
C[C@H](NC(=O)[C@@H](N)CCCNC(=N)N)C(=O)N[C@H]1CSSC[C@@H](C(=O)O)NC(=O)[C@H](Cc2ccccc2)NC(=O)[C@H](Cc2ccccc2)NC(=O)[C@H](CCCNC(=N)N)NC1=O (H-RACRFFC-OH; disulfide 3-7),inhibition,[3],Active
same,inhibition,[4],Active
same,Drug metabolism,[10],Metabolite_Detected
same,inhibition,[6],Active
same,metabolised at 1 h,[11],50%
same,inhibition,[7],Active
same,metabolised at 0.5 h,[12],30%
same,pIC50,[1],5.21
same,inhibition,[8],Active
same,pIC50,[9],5.28
CC(=O)N[C@@H](CCCNC(=N)N)C(=O)N[C@@H](C)C(=O)N[C@@H]1CSSC[C@@H](C(=O)O)NC(=O)[C@H](Cc2ccccc2)NC(=O)[C@H](Cc2ccccc2)NC(=O)[C@H](C)NC1=O,pIC50,[1],< 5.00
CC(=O)N[C@@H](CCCNC(=N)N)C(=O)N[C@@H](C)C(=O)N[C@H]1CSSC[C@@H](C(=O)O)NC(=O)[C@H](Cc2ccccc2)NC(=O)[C@@H](Cc2ccccc2)NC(=O)[C@H](CCCNC(=N)N)NC1=O,pIC50,[1],< 5.00
CC(=O)N[C@@H](C)C(=O)N[C@@H](C)C(=O)N[C@@H]1CSSC[C@@H](C(=O)O)NC(=O)[C@H](Cc2ccccc2)NC(=O)[C@H](Cc2ccccc2)NC(=O)[C@H](CCCNC(=N)N)NC1=O,pIC50,[1],< 5.00

# Reference: ChEMBL document CHEMBL3853330, “Exploring the N-Terminal Region of C-X-C Motif Chemokine 12 (CXCL12): Identification of Plasma-Stable Cyclic Peptides As Novel, Potent C-X-C Chemokine Receptor Type 4 (CXCR4) Antagonists” (J Med Chem, 2016)
